Reference: ChEMBL document CHEMBL1123743, “Antisecretory activity of human, dog, and rat metabolites of fenoctimine” (J Med Chem, 1987)
Converted amounts (≈) assume the structure as drawn. The source made the active and inactive calls. No cut-off for these calls is given here.

How the values were obtained:
[1] = organism: Cavia porcellus; test: Anticholinergic activity was determined in vitro by measuring their effect on the acetylcholine chloride induced contraction of guinea pig ileum; assay type: functional
How it was run: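 Ileum was isolated from female guinea pigs (200–500 g) killed with CO2. Acetylcholine chloride was added in rising concentrations up to maximal response. Test compound was given 2 min before the agonist, with antagonism assessed against the maximal acetylcholine dose. Full concentration–response curves were run.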

[2] = tested on: Rattus norvegicus; test: Antisecretory activity was evaluated in acute gastric fistula of rat after intraperitoneal administration; assay type: functional; conditions: Stomach, ip
[3] = tested on: Rattus norvegicus; test: Antisecretory activity was evaluated in acute gastric fistula of rat after intravenous administration; assay type: functional; conditions: Stomach
[4] = tested on: Rattus norvegicus; test: Antisecretory activity was evaluated in acute gastric fistula of rat after peroral administration; assay type: functional; conditions: Stomach, po
How it was run: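 Female Sprague-Dawley rats (120–160 g), food-deprived ≥18 h, given drug or vehicle (0.5% methocel) orally 1 h before surgery. Under ether anesthesia a flanged polyethylene cannula was placed in the fundic stomach. The first 30-min collection was discarded, then two 1-h samples were taken. Volume was measured and acidity titrated to pH 7 with 0.01 N NaOH. ED50 = dose giving 50% inhibition of total acid output vs controls, by least-squares regression.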

[5] = tested on: Rattus norvegicus; test: Antisecretory activity was evaluated in acute gastric fistula of rat after administration of 40 mg/kg; I=inactive; assay type: functional, organism-based; set-up: dose 40 mg/kg; conditions: Stomach

IC50 [1] [µg/mL]	SMILES	ED50 [2] [mg/kg]	ED50 [3] [mg/kg]	ED50 [4] [mg/kg]	ED50 [5]
1.8 (≈ 4.61 µM)	CCCCCCCC/N=C/N1CCC(C(c2ccccc2)c2ccccc2)CC1 [FENOCTIMINE]	0.6	1.1	3.9	–
1.2	Cl.O.O=C([O-])CCCCCCC/N=C/N1CCC(C(c2ccccc2)c2ccccc2)CC1.O=C([O-])CCCCCCC/N=C/N1CCC(C(c2ccccc2)c2ccccc2)CC1.[Zn+2]	–	–	–	–
1.9	CCCCCCCC/N=C\N1CCC(C(c2ccccc2)c2ccc(OC)cc2)CC1.O=C(O)/C=C/C(=O)O (stereo not drawn)	0.63	–	15.7	–
1.7 (≈ 4.18 µM)	CC(O)CCCCCC/N=C/N1CCC(C(c2ccccc2)c2ccccc2)CC1 (stereo not drawn)	–	–	8.9	–
0.29 (≈ 0.713 µM)	OCCCCCCCC/N=C/N1CCC(C(c2ccccc2)c2ccccc2)CC1	0.44	9.7	8.5	–
4.1	C/C(CCCCCC/N=C\N1CCC(C(c2ccccc2)c2ccccc2)CC1)=N\O.O=S(=O)(O)c1ccc2ccccc2c1	8.8	–	12.5	–
2.2 (≈ 5.44 µM)	CC(=O)CCCCCC/N=C/N1CCC(C(c2ccccc2)c2ccccc2)CC1	1.5	–	10.5	–
0.3	COC(=O)CCCCCCC/N=C/N1CCC(C(c2ccccc2)c2ccccc2)CC1.O=C(O)/C=C/C(=O)O	–	4.7	10.1	–
0.96	CCCCCCCC/N=C/N1CCC(C(c2ccccc2)c2ccc(O)cc2)CC1.O=S(=O)(O)c1ccc2ccccc2c1 (stereo not drawn)	3.1	–	> 40	–
1.96	CC1(CCCCCC/N=C\N2CCC(C(c3ccccc3)c3ccccc3)CC2)OCCO1.O=C(O)/C=C/C(=O)O	0.98	–	4.8	–
–	CN/C(=N\CCSCc1nc[nH]c1C)NC#N [CIMETIDINE]	–	–	7.6	–
0.26 (≈ 0.687 µM)	OCCCCCC/N=C/N1CCC(C(c2ccccc2)c2ccccc2)CC1	2	4.5	11.2	–
21.9 (≈ 78.4 µM)	O=CN1CCC(C(c2ccccc2)c2ccccc2)CC1	–	–	–	inactive

SMILES	IC50 [1] [µg/mL]	ED50 [2] [mg/kg]	ED50 [3] [mg/kg]	ED50 [4] [mg/kg]	ED50 [5]
CN1[C@@H]2CC[C@H]1C[C@@H](OC(=O)C(CO)c1ccccc1)C2 (stereo partly drawn) [ATROPINE]	0.0038 (≈ 0.0131 µM)	–	–	1.1	–
